Laboratory results published in ChEMBL document CHEMBL1142362, “Synthesis and biological activity of simplified denoviose-coumarins related to novobiocin as potent inhibitors of heat-shock protein 90 (hsp90)” (Bioorg Med Chem Lett, 2008).
The source made the active and inactive calls. The calls are words filed in the database; no cut-off is given here.

Experiments:
MCF7 [1] = assay: Inhibition of HSP90 in human MCF7 cells assessed as decrease in ERalpha level at 100 uM after 16 hrs by Western blot analysis; format: cell-based
How it was run: (§1)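 Treated MCF-7 cell lysates were immunoblotted using the primary antibodies ERα (HC20) and Raf-1 (C12), with detection by a peroxidase-labelled secondary antibody. The control lysate came from DMSO-exposed cells. A nonspecific band served as the loading control.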

MCF7 [2] = assay: Antiproliferative activity against human MCF7 cells after 72 hrs by MTT assay; format: functional, cell-based; conditions: MCF7, 72 h
How it was run: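 MCF-7 cells were seeded at 5000 cells/well and, after 24 h, exposed to serial dilutions for 72 h. Survival was read by MTT. IC50 is the concentration giving 50% growth inhibition versus vehicle-treated cells. Values are the means of three experiments run in sextuplicate, with standard deviation.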

MELN [3] = assay: Effect on estradiol-induced transcription in human MELN cells assessed as inhibition of luciferase activity at 200 uM after 18 hrs relative to control; format: functional, cell-based
How it was run: (§2)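 MELN breast cancer cells were treated for 18 h with the compounds, with or without 0.1 nM estradiol. Luciferase activity was measured and expressed as fold induction relative to untreated control cells.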

MCF7 [4] = assay: Inhibition of HSP90 in human MCF7 cells assessed as decrease in Raf-1 level at 100 uM after 16 hrs by Western blot analysis; format: cell-based; how it was run: as §1
MCF7 [5] = assay: Reversal of inhibition of HSP90 in human MCF7 cells assessed as decrease in ERalpha level at 100 uM after 16 hrs in presence of MG132 by Western blot analysis; format: cell-based
MELN [6] = assay: Effect on estradiol-induced transcription in human MELN cells assessed as increase in luciferase activity at 200 uM after 18 hrs relative to control; format: functional, cell-based; how it was run: as §2
MCF7 [7] = assay: Inhibition of HSP90 in human MCF7 cells assessed as decrease in progesterone receptor A level; format: cell-based
How it was run: (§3)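 MCF-7 cells were exposed to increasing concentrations, and lysates were immunoblotted for PRA and PRB with a PR (Ab-8) primary antibody and a peroxidase-labelled secondary antibody. The control was a DMSO-exposed lysate. A nonspecific band served as the constant loading reference.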

MCF7 [8] = assay: Inhibition of HSP90 in human MCF7 cells assessed as decrease in progesterone receptor B level; format: cell-based; how it was run: as §3

With COc1cc(C(=O)Nc2c(OS(=O)(=O)c3ccc(C)cc3)c3ccccc3oc2=O)cc(OC)c1OC the Activity (MCF7 [1]) was “Active”, the IC50 (MCF7 [2]) was 40 µM and the Activity (MELN [3]) was “Active”. The Activity (MCF7 [4]) was “inactive” and the Activity (MCF7 [5]) was “Active”.

For CCCC(=O)Nc1c(-c2cc(OC)c(OC)c(OC)c2)c2ccccc2oc1=O, the Activity (MCF7 [1]) was “inactive” and the Activity (MCF7 [4]) was “inactive”.

With COc1cccc(OC)c1C(=O)Nc1c(O)c2ccccc2oc1=O the Activity (MCF7 [1]) was “Active”, the Activity (MCF7 [4]) was “Active” and the Activity (MCF7 [5]) was “Active”.

In the case of COc1ccc(-c2c(NC(=O)c3cc(OC)c(OC)c(OC)c3)c(=O)oc3ccccc23)cc1, the Activity (MCF7 [1]) is reported as “inactive” and the Activity (MCF7 [4]) is reported as “inactive”.

For COc1ccc2cc(C(=O)Nc3c(O)c4ccccc4oc3=O)c(=O)oc2c1, the Activity (MCF7 [1]) was “Active”, the Activity (MCF7 [4]) was “Active” and the Activity (MCF7 [5]) was “Active”.

For COc1ccccc1CC(=O)Nc1c(OS(=O)(=O)c2ccc(C)cc2)c2ccccc2oc1=O, the Activity (MELN [3]) was “Active”.

With CCCCCCCCCCCCC(=O)Nc1c(OS(=O)(=O)c2ccc(C)cc2)c2ccccc2oc1=O the Activity (MCF7 [1]) was “Active”, the IC50 (MCF7 [2]) was 50 µM and the Activity (MELN [3]) was “Active”. The Activity (MCF7 [4]) was “Active” and the Activity (MCF7 [5]) was “Active”.

For CC1(C)C=Cc2cc(C(=O)Nc3c(O)c4ccccc4oc3=O)ccc2O1, the Activity (MCF7 [1]) was “inactive”, the Activity (MELN [6]) was “Active” and the Activity (MCF7 [4]) was “inactive”.

For Cc1ccc(S(=O)(=O)Oc2c(NC(=O)c3ccc4c(c3)C=CC(C)(C)O4)c(=O)oc3ccccc23)cc1, the Activity (MCF7 [1]) was “Active”, the IC50 (MCF7 [2]) was 35 µM and the Activity (MCF7 [7]) was “Active”. For the same compound, the Activity (MELN [3]) was “Active”, the Activity (MCF7 [4]) was “Active” and the Activity (MCF7 [5]) was “Active”. The Activity (MCF7 [8]) was “Active”.

CCCCCCCCCCCCC(=O)Nc1c(-c2ccc(OC)cc2)c2ccccc2oc1=O was tested, and the Activity (MCF7 [1]) was “Active”, the Activity (MCF7 [4]) was “Active” and the Activity (MCF7 [5]) was “Active”.

In the case of CCCCCCCCCCCCC(=O)Nc1c(-c2cc(OC)c(OC)c(OC)c2)c2ccccc2oc1=O, the Activity (MCF7 [1]) is reported as “inactive” and the Activity (MCF7 [4]) is reported as “inactive”.

With Cc1ccc(S(=O)(=O)Oc2c(NC(=O)C3=Cc4ccccc4OC3)c(=O)oc3ccccc23)cc1 the Activity (MCF7 [1]) was “Active”, the IC50 (MCF7 [2]) was 70 µM and the Activity (MELN [3]) was “Active”. For the same compound, the Activity (MCF7 [4]) was “Active” and the Activity (MCF7 [5]) was “Active”.

CCCC(=O)Nc1c(O)c2ccccc2oc1=O was tested, and the Activity (MCF7 [1]) was “inactive”, the Activity (MELN [3]) was “Active” and the Activity (MCF7 [4]) was “inactive”.

With CCCCCCCCCCCCC(=O)Nc1c(-c2ccc(Cl)cc2)c2ccccc2oc1=O the Activity (MCF7 [1]) was “inactive” and the Activity (MCF7 [4]) was “inactive”.

In the case of CCCC(=O)Nc1c(OS(=O)(=O)c2ccc(C)cc2)c2ccccc2oc1=O, the Activity (MCF7 [1]) is reported as “Active”, the IC50 (MCF7 [2]) is reported as 75 µM and the Activity (MELN [3]) is reported as “Active”. For the same compound, the Activity (MCF7 [4]) was “Active” and the Activity (MCF7 [5]) was “Active”.

With CC1(C)CCc2cc(C(=O)Nc3c(O)c4ccccc4oc3=O)ccc2O1 the Activity (MCF7 [1]) was “Active”, the Activity (MCF7 [4]) was “Active” and the Activity (MCF7 [5]) was “Active”.

For COc1ccc(-c2c(NC(=O)c3ccc(OC)cc3OC)c(=O)oc3ccccc23)cc1, the Activity (MCF7 [1]) was “inactive” and the Activity (MCF7 [4]) was “inactive”.

CC(=O)Nc1c(O)c2ccccc2oc1=O was tested, and the Activity (MCF7 [1]) was “Active”, the Activity (MCF7 [4]) was “Active” and the Activity (MCF7 [5]) was “Active”.

COc1ccccc1CC(=O)Nc1c(O)c2ccccc2oc1=O was tested, and the Activity (MCF7 [1]) was “Active”, the Activity (MCF7 [4]) was “Active” and the Activity (MCF7 [5]) was “Active”.
